UBC13 inh = blocks human UBC13 polyubiquitin chain formation | 330,000 tested, 0.47% active | AID 485273 | TR-FRET | inhibition, % at 20 µM | P61088; in the data active means inhibition above about 45%, passing the limit was not always enough
Apaf-1 inh = human Apaf-1 inhibition; reconstituted apoptosome caspase-3 activity, DEVD-Rh110 fluorescence; inhibition, % at 20 µM; AID 489030; 330,000 tested, 0.71% active; active means inhibition of at least 40% at 20 µM;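 further: plate controls were DMSO wells for no effect and DEVD-CHO caspase inhibitor wells for full effect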
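System – cell-free apoptosome with Apaf-1, procaspase-3 and caspase-9 · Buffer or medium – pH 7.5 Hepes buffer with CHAPS, BSA, DTT · Also added – cytochrome c with DEVD-Rh110 · Times – 30 min compound preincubation, 50 min activation, room temperature · Technique – Rh110 fluorescence intensity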
Mdm2 MdmX PPI = disrupts the human Mdm2-MdmX interaction. inhibition, % at 8 µM. SaOS-2 split-luciferase Mdm2/MdmX complementation, luminescence. AID 485346. O15151+Q00987. 330,000 tested, 3% active;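 active means inhibition of at least 50% at 8 µM in the primary screen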
Target sequence (O15151 whole entry, looked up): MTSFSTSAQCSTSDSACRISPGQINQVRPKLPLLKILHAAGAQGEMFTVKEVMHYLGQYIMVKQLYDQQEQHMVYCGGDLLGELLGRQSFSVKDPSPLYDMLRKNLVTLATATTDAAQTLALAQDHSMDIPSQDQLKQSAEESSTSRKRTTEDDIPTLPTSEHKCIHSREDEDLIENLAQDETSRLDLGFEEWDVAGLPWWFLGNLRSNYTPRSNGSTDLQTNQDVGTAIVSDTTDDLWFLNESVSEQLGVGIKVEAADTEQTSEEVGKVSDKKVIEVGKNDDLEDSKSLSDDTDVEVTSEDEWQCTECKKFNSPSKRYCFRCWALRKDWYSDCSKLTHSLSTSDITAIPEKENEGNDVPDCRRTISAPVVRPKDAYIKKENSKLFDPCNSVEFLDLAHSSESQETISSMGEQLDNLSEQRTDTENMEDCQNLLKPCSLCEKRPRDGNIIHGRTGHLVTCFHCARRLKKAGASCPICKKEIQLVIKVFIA
Target sequence (Q00987 whole entry, looked up): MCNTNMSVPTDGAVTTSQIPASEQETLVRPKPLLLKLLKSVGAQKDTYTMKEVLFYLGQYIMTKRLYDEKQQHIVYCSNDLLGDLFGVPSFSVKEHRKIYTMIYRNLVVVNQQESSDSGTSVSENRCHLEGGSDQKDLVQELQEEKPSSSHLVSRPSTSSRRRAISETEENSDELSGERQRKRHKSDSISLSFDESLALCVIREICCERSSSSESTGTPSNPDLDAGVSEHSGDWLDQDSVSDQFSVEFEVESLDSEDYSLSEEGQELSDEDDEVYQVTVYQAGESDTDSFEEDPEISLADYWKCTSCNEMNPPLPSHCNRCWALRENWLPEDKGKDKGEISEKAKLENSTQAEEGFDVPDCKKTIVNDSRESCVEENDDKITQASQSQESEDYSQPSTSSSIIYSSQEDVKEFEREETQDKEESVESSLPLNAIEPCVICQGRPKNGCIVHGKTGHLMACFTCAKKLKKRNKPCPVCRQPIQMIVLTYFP
XBP1 UPR activ = adaptive UPR (XBP1) activation | CHO-XBP1 luciferase reporter, IRE1-XBP1 UPR activation, luminescence; percent of tunicamycin response, DMSO as zero | activation, % at 20 µM | 330,000 tested, 0.33% active;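 active means versus positive control, 20 µM dose yields 30% or more activation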;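 further: 100% = tunicamycin at 10 µg/mL and 0% = DMSO only wells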
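Assay system: CHO-XBP1 luciferase reporter cells; Schedule: 6 h treatment, 37 °C; Detection: glow luminescence from Steady-Glo reagent; Benchmarks: high control tunicamycin 10 µg/mL final, low control DMSO vehicle only.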
CHOP UPR activ = activators of apoptotic arm of unfolded protein response (CHOP) | 330,000 tested, 0.34% active | activation, % at 10 µM | CHO-CHOP luciferase reporter, UPR activation, luminescence; percent of tunicamycin response over DMSO baseline | AID 449763;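 active means at 10 µM dose, activation of 40% or more, normalized to positive control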;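 further: 100% = tunicamycin at 10 µg/mL and 0% = DMSO alone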
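System: CHO CHOP reporter cells. Amount: 500 cells per well. Buffer or medium: F12 medium, 10% FBS. Compound dosing: one dose, 10 µM in 0.5% DMSO. Incubation: 6 h compound exposure at 37 °C after overnight seeding. Technique: Steady-Glo luciferase luminescence. Benchmarks: tunicamycin and DMSO controls.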
Mdm2 MdmX conf = human Mdm2/MdmX binding inhibition, confirmed | inhibition, % at 8 µM | luminescent assay | 10,000 tested, 55% active | shares compounds with Mdm2 MdmX PPI; in the data active means inhibition above about 40%
FLuc counter = full-length luciferase inhibition in Mdm2/MdmX counter-screen; shares compounds with Mdm2 MdmX PPI; SaOS-2 full-length luciferase counterscreen, luminescence; inhibition, % at 8 µM; 6,200 tested, 77% active; AID 504607;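 active means mean inhibition at 8 µM reaching about 37%, which flags the compound as non-specific, limit read from the data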;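 further: p53-null SaOS-2 cells with luciferase driven by a doxycycline-inducible promoter; compound on cells about two nights before reading with doxycycline added after day one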
The depositor's hits bear a star; / = no result given. Hits are enriched below; roughly 4.1% of the tested compounds scored in any of these assays.

SMILES | UBC13 inh | Apaf-1 inh | Mdm2 MdmX PPI | XBP1 UPR activ | CHOP UPR activ | Mdm2 MdmX conf | FLuc counter
CCOc1cc(/C=N\NC(=O)Cn2nnc3ccccc32)ccc1O | -8.0 | -11.6 | 6.3 | 1.8 | 0.0 | / | /
C[n+]1ccc(/C=C/c2c[nH]c3ccc(F)cc23)cc1 | -185.5 | 7.0 | 48.1 | -4.0 | 0.1 | / | /
O=C(CCN1N=C(c2ccccc2)CCC1=O)NCC1COc2ccccc2O1 (stereo unspecified) | -1.3 | 14.5 | -5.9 | -3.6 | -2.0 | / | /
Cc1ccc(C(=O)c2cnc3cc4c(cc3c2S(=O)(=O)c2ccccc2)OCCO4)cc1 | 38.6 | 1.3 | 61.4* | -5.9 | 4.5 | 41.5* | 51.7*
O=C(COc1ccc(F)cc1Cl)Nc1nc(-c2ccccn2)cs1 | 0.1 | 13.3 | 74.3* | -1.9 | -1.1 | 69.6* | 33.8
Clc1ccc2[nH]cc(-c3nnnn3-c3ccccc3)c2c1 | 5.9 | 12.8 | 31.5 | 2.7 | -0.6 | / | /
O=[N+]([O-])c1ccc(-[n+]2ccc3ccccc3c2)c([N+](=O)[O-])c1 | -15.3 | -7.4 | 100.3* | -7.1 | -4.9 | 55.5* | 4.9
Cc1ccnc(NC(=O)CCC(=O)N(CC(=O)NCCc2ccccc2)c2ccccc2F)c1 | 4.9 | 10.7 | -1.0 | -2.0 | 1.9 | / | /
CCOc1cc(CNCCO)cc(Br)c1OCc1ccc(Cl)cc1 | 36.9 | 15.0 | 80.2* | 9.1 | 3.4 | 20.9 | /
CCOc1cc(CNCCO)cc(Br)c1OCc1ccccc1Cl | 42.6 | 12.0 | 68.4* | 5.6 | -1.3 | 34.5 | /
O=C(Nc1ccccc1O)c1ccc2c(c1)C(=O)N(N1C(=O)c3ccccc3C1=O)C2=O | -13.3 | -0.7 | 29.6 | 3.5 | -0.1 | / | /
C=CCn1c(=O)c2ccccc2n2c(SCC(=O)/C(C#N)=C(\C)N)nnc12 | 6.1 | -16.7 | 2.1 | 4.4 | 1.6 | / | /
Cc1ccc(Cn2c(C(C)Nc3nc(-c4ccc(F)cc4)cs3)nc3cc(C(F)(F)F)ccc32)cc1 (stereo unspecified) | -21.5 | 2.7 | 50.3* | -0.4 | -0.9 | -0.7 | /
Cc1ccc(NC(=O)Cn2nnc(C(=O)Nc3ccc(F)c(Cl)c3)c2N)cc1 | -10.3 | -6.9 | 16.5 | -4.4 | 3.2 | / | /
COc1ccccc1C(=O)Nc1nc2ccc(S(C)(=O)=O)cc2s1 | 11.5 | -10.0 | 53.4* | 0.6 | 3.2 | -6.2 | /
CC(=O)OCC1=C(C(=O)O)N2C(=O)C(NC(=O)c3ccc(COc4cccc(Cl)c4Cl)o3)C2SC1 (stereo unspecified) | -16.6 | 8.5 | 8.8 | -1.9 | -0.3 | / | /
Cc1ccc(CNC(=O)c2ccc([N+](=O)[O-])o2)cc1 | -11.9 | -6.2 | 18.1 | -0.7 | -2.1 | / | /
CCCn1c(SCC(=O)N(C)CC(=O)Nc2ccc(Cl)cc2)n[nH]c1=O | 4.0 | -5.4 | -5.8 | -0.9 | -1.4 | / | /
CC(C)(C)C(=O)CN1C(=O)NC(C)(Cc2ccc3c(c2)OCO3)C1=O (stereo unspecified) | -1.2 | -2.3 | 6.1 | 1.1 | -1.3 | / | /
CCOC(=O)Cn1cnc2c(nnn2-c2ccc(F)cc2)c1=O | -0.9 | 1.0 | 23.9 | -1.6 | -1.4 | / | /
CC(NC(=S)Nc1ccc(OC(F)F)c(Cl)c1)C(C)(C)C (stereo unspecified) | -10.7 | 27.9 | 57.8* | 0.5 | 1.2 | 16.2 | /
Cc1cccc(OCC(=O)Nc2ccc3c(c2)nc(CN2CCCCC2)n3C)c1 | 0.0 | 1.6 | 17.9 | -3.1 | -2.9 | / | /
COc1cc(-c2cc(C(=O)N(C)Cc3ccccc3)c3ccccc3n2)cc(OC)c1OC | 7.5 | 22.4 | 62.4* | 0.9 | 3.8 | 46.1* | 75.5*
C[C@H]1O[C@@H](O[C@H]2[C@@H](O)C[C@H](O[C@H]3[C@@H](O)C[C@H](O[C@H]4CC[C@@]5(C)[C@H](CC[C@@H]6[C@@H]5C[C@@H](O)[C@]5(C)[C@@H](C7=CC(=O)OC7)CC[C@]65O)C4)O[C@@H]3C)O[C@@H]2C)C[C@H](O)[C@@H]1O | 2.5 | -3.6 | 82.0* | -8.8 | -1.6 | 74.9* | 14.8
Cc1nc2ccc(Br)cn2c1C(=O)N/N=C\c1ccc(C(C)C)cc1 | 3.8 | -4.1 | 57.4* | 1.4 | 4.3 | 47.6* | 63.9*
SMILES | UBC13 inh | Apaf-1 inh | Mdm2 MdmX PPI | XBP1 UPR activ | CHOP UPR activ | Mdm2 MdmX conf | FLuc counter
O=C(NCc1ccc(F)cc1)c1c2c(nc3ccccc13)CCN(Cc1ccccc1)C2 | -1.0 | 3.8 | 31.1 | 1.8 | 1.3 | / | /
COc1cc(OC)c2c(-c3ccccc3)cc(=O)oc2c1C(CCN1CCCCC1)c1ccc2c(c1)OCO2 (stereo unspecified) | 24.9 | 36.7 | 98.6* | 12.5 | 9.9 | 30.1 | /
CC(C)n1cc(C(=O)NC2CC(C)(C)Cc3c2cnn3-c2ccccc2)cn1 (stereo unspecified) | 3.9 | -10.9 | 10.8 | -2.7 | -0.7 | / | /
Cc1nn(CCCC(=O)NCCCN2CCN(C)CC2)c(=O)c2c1sc1ccccc12 | -3.5 | 18.9 | -2.0 | -0.2 | -0.7 | / | /
Cc1nc(NC(=O)CSc2nc3cccnc3n2C2CCCCC2)sc1C | 1.2 | 24.9 | 56.9* | 18.8 | 15.3 | 18.7 | 96.3*
CCN(CC)c1nc(Nc2ccccc2)nc(Oc2ccc(=O)n(C)n2)n1 | -16.6 | 21.9 | 63.5* | 3.6 | 0.7 | 27.6 | /
CCOC(=O)/C=c1\s/c(=C\c2ccc(C(F)(F)F)cc2)c(=O)n1CC(=O)NCc1ccco1 | -38.1 | 17.7 | 75.7* | 13.9 | 11.1 | 31.4 | /
COc1ccc(CCNC(=O)CSc2nc(-c3ccco3)cc(C(F)(F)F)n2)cc1OC | -8.1 | -2.5 | -12.2 | -1.9 | -1.2 | / | /
CCOc1ccc2nc3c(cc2c1)CN(CCCO)C(=NCCOC)S3 | 3.1 | 15.5 | -8.8 | 4.3 | 4.1 | / | /
O=C(Cn1ncc(Cl)c(Cl)c1=O)Nc1ccc2c(c1)OCO2 | -11.2 | -8.1 | 100.3* | -2.0 | 38.9 | 82.8* | 57.2*
Cc1cccc(NC(=O)c2ccc(C(=O)Nc3cccc(C)c3)nc2)c1 | 6.7 | -7.9 | 55.6* | 0.0 | -0.1 | 51.7* | 56.1*
N#CC1=C(c2ccccc2)/C(=C/c2ccccc2)OC1=O | -16.2 | 26.2 | 100.3* | -16.9 | -8.4 | 75.4* | 49.2*
O=C1NN(c2cccc(Br)c2)C(=O)/C1=C/c1ccc(-c2cc([N+](=O)[O-])ccc2O)o1 | -112.4 | 14.8 | -17.2 | -2.4 | -0.1 | / | /
COc1ccccc1NC(=O)C1=C(C)NC(SCC(=O)Nc2ccc(C(=O)O)cc2)=C(C#N)C1c1cccs1 (stereo unspecified) | 15.2 | -3.0 | 26.3 | -1.2 | 2.6 | / | /
CSc1ccc(C2C(C#N)=C(N)Oc3cc4c(cc32)OCO4)cc1 (stereo unspecified) | 1.1 | 12.4 | 69.5* | -0.2 | -0.3 | 59.5* | 60.3*
COc1ccc(C(=O)C2CCCN(C(=O)c3cc(C4CC4)[nH]n3)C2)c(C)c1 (stereo unspecified) | 4.7 | 0.8 | 18.4 | 0.2 | -0.1 | / | /
CN1CCN(c2nc3ccccc3nc2C(C#N)C(=O)OC2CCCCC2)CC1 (stereo unspecified) | 22.9 | 6.4 | 51.1* | 2.1 | -0.6 | 30.9 | 84.4*
Cc1oc(-c2ccc(Cl)cc2)nc1CN1CCC(C(=O)NCc2cccnc2)CC1 | 7.7 | 8.9 | 11.3 | -0.4 | -2.5 | / | /
CC(C)NC(=S)Nc1ccc(S(=O)(=O)Nc2ncccn2)cc1 | -0.5 | -8.3 | -32.9 | -4.2 | 2.0 | / | /
CC1=C(C(=O)OCc2ccccc2)C(c2ccc([N+](=O)[O-])cc2)NC(=O)N1CCCCCC(=O)O (stereo unspecified) | -9.4 | -2.2 | -3.4 | 1.5 | 2.9 | / | /
COc1ccc(NC(=O)Cn2ncn3nc(-c4ccc(OC)cc4)cc3c2=O)cc1 | -4.4 | -0.4 | 79.6* | 20.5 | 18.5 | 20.2 | 90.4*

Screening results (PubChem BioAssay)
